Measured values pooled from the literature.
Compare with care: the assays were run in different laboratories.
Target: Receptor tyrosine-protein kinase erbB-4 (ERBB4, Homo sapiens, UniProt Q15303)

Structure (SMILES) | test | setting | measurement | result
COc1cc2ncnc(Nc3ccc(Oc4ccccc4)cc3C)c2cc1OC | enzyme activity, inhibitor | 1 µM | inhibition | 98%
CN(C)c1ncnc(-c2ccc3nc(Nc4cc(CN5CCN(C(=O)CC(F)(F)F)CC5)ccn4)[nH]c3c2)c1Cl | cell-free assay, competition with immobilised ligand | 1 µM | remaining binding | 99%
Cc1sc(C(=O)NC2COC2)cc1-n1cc(NC(=O)Nc2c(F)cccc2Cl)cn1 | enzyme activity, inhibitor | 10 µM | remaining activity | 95%
Nc1ncnc2occ(-c3ccc(NC(=O)Nc4cc(C(F)(F)F)ccc4F)cc3)c12 | cell-free assay, inhibitor | 20 µM | remaining signal | 57%
CS(=O)(=O)CCNCc1ccc(-c2ccc3ncnc(Nc4ccc(OCc5cccc(F)c5)c(Cl)c4)c3c2)o1 | cell-free assay | 0.5 µM | remaining signal | 11.2%
CCN(CC)c1ccc(C2=NNC(=O)CC2C)cc1[N+](=O)[O-] (stereo not shown) | enzyme activity, inhibitor | 10 µM | remaining activity | 94%
CC(C)CC(=O)N1CCc2nc(-c3ccc(Br)cc3)nc(N(C)Cc3ccccc3)c2C1 | cell-free assay, competition with immobilised ligand | 0.1 µM | remaining binding | 94%
COc1cc(Nc2cnc(C#N)c(O[C@H](C)CN(C)C)n2)ncc1-c1cnn(C)c1 | enzyme activity, inhibitor, radiometric | 1 µM | remaining activity | 101%
CCCS(=O)(=O)Nc1ccc(F)c(C(=O)c2c[nH]c3ncc(-c4ccc(Cl)cc4)cc23)c1F | enzyme activity, inhibitor | 1 µM | inhibition | < 10%
CC(C)(C)c1nc(-c2cccc(NS(=O)(=O)c3c(F)cccc3F)c2F)c(-c2ccnc(N)n2)s1 | enzyme activity, inhibitor, radiometric | 1 µM | remaining activity | 91%
CN(C(=O)c1ccccc1)c1cc(N(C)c2ccc3c(c2)CCc2ccc(C(=O)NCCN4CCOCC4)cc2C3=O)ccc1F | cell-free assay, competition with immobilised ligand | 1 µM | remaining binding | 90%
FC(F)c1nc2ccccc2n1-c1nc(N2CCOCC2)nc(N2CCOCC2)n1 | enzyme activity, inhibitor | 10 µM | remaining activity | 103%
O=C(NCc1ncc(C(F)(F)F)cc1Cl)c1ccc2c(c1)C1(CCS(=O)(=O)CC1)[C@@H](C1CC1)N2S(=O)(=O)c1ccc(F)cc1 | cell-free assay, competition with immobilised ligand | 1 µM | remaining binding | 72%
COc1cc(Cl)c(C(=O)N[C@@H](CN[C@H]2CC[C@@H](N)CC2)Cc2ccc(C#N)cc2)cc1-c1ccc(CN[C@H](C)c2ccc(C)cc2)o1 | enzyme activity, inhibitor | 1 µM | remaining activity | 99%
N#CCCc1ccc2c(c1)-c1[nH]c3ccc([N+](=O)[O-])cc3c1CC(=O)N2 | cell-free assay | 0.5 µM | remaining signal | 91.8%
CN1CC(Oc2cnc(C#N)cc2-c2ccn3nc(NC(=O)C4CC4)cc3c2)C1 | enzyme activity, inhibitor | 1 µM | inhibition | -2%
Cc1ccc(C(=O)Nc2ccc(CN3CCN(C)CC3)c(C(F)(F)F)c2)cc1C#Cc1cnc2cccnn12 | enzyme activity, inhibitor | 23.5 nM | remaining activity | 57%
Cc1cnc(NC2CCOCC2)nc1-n1cnc(C(=O)NC(CN)c2cc(F)cc(Cl)c2)c1 (stereo not shown) | enzyme activity, inhibitor, radiometric | 1 µM | remaining activity | 108%
COc1cc2ncnc(Nc3ccc(F)c(Cl)c3)c2cc1OCCCN1CCOCC1 | cell-free assay | 0.5 µM | remaining signal | 24.2%
CC(=O)c1c(NS(C)(=O)=O)c2cc(-c3ccc(Cl)cc3)c(-c3ccc(Cl)cc3Cl)nc2n(C)c1=O | cell-free assay, competition with immobilised ligand | 1 µM | remaining binding | 100%
CC(C)(O)[C@H]1CC[C@H](Nc2ccc3ncc(-c4cccc(C(F)(F)F)c4)n3n2)CC1 | enzyme activity, inhibitor | 1 µM | remaining activity | 92.6%
Cc1cc(-n2nc(Cc3cc(F)cc(C(F)(F)F)c3)nc2C)ccc1C(N)=O | cell-free assay, competition with immobilised ligand | 1 µM | remaining binding | 67%
CCCOc1ccc(OC)c(F)c1C(=O)c1ccc(C(=O)N[C@@H]2CNC[C@H]2NC(=O)c2ccc3[nH]ncc3c2)cc1 | enzyme activity, inhibitor | 10 µM | remaining activity | 92%
C=CC(=O)Nc1cc(Nc2nccc(Nc3cc(Cl)c(F)cc3C(C)(C)O)n2)c(OC)cc1N1CC[C@@H](N(C)C)C1 | enzyme activity, inhibitor | 1 µM | inhibition | 88%
Cc1nc(N2CC[C@@H](O)C2)ncc1-c1cc(C(F)(F)F)cc2[nH]ncc12 | binding, competition with immobilised ligand | 1 µM | remaining binding | 87%
Cc1ccc(Nc2nccc(N(C)c3ccc4c(C)n(C)nc4c3)n2)cc1S(N)(=O)=O | enzyme activity, inhibitor | 10 µM | inhibition | 36%
O=C1NC(=O)c2cc(Nc3ccc(F)cc3)c(Nc3ccc(F)cc3)cc21 | cell-free assay | 0.5 µM | remaining signal | 99.4%
O=C(NC[C@@H]1[C@H]2CN(C(=O)OCc3cc(C(F)(F)F)cc(C(F)(F)F)c3)C[C@@H]12)c1ccc2[nH]nnc2c1 | cell-free assay, competition with immobilised ligand | 1 µM | remaining binding | 100%
